Sampled rows, rich in hits. Any-hit rate of the full collection: about 3.8%.
rCAG binder – molecules binding r(CAG) RNA repeats | r(CAG) RNA repeat, TO-PRO-1 dye displacement fluorescence | inhibition, % at 3 µM | AID 651821 | actives 1.3% (n = 370,000);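 active = inhibition above the plate cutoff, the mean of all test compounds on that plate plus 3 SD, cut at about 35% in these data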;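 also: 0% = DMSO alone and 100% = 100 µM mitoxantrone as full dye displacement; higher means more dye released from RNA so lower well fluorescence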
T cell modulator – modulates CD8 T cell binding to vesicles. 2C CD8+ T cell-vesicle binding, flow cytometry; stronger effect = lower value. response (vesicle binding), % at 7 µM. actives 0.068% (n = 330,000);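 active = response, share of CD8 T cells binding vesicles, and their 90th percentile fluorescence all below set limits, cut at about 80% in these data, passing the limit was not always enough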;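 also: values below 100% mean blocked vesicle binding to the CD8+ T cells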
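Assay system: 2C TCR transgenic mouse naive CD8+ T cells, MACS-purified | Read-out: CD8+ gate FL2 mean fluorescence as % of same-row positive control | Signal: High-throughput flow cytometry with anti-B7-1 and anti-CD8 staining | Timing: Binding step 1.5 h, 37 °C, antibody labelling 20 min, ice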
MPTP block – permeability transition pore inhibition. inhibition, % at 10 µM. AID 602449. isolated mouse mitochondria, Ca2+ swelling absorbance, 30 min. actives 1.4% (n = 360,000);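 active = inhibition of 50% or more, scaled per plate between neutral and stimulator controls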;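 also: 0% = DMSO wells given calcium and 100% = 1 mM EGTA wells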
Granule exo inh – blocks lytic granule exocytosis; inhibition, % at 10 µM; TALL-104 LAMP-1 surface exposure, flow cytometry; cells stimulated with thapsigargin and PMA; actives 0.66% (n = 360,000); AID 651702;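 active = inhibition above about 55%, limit read from the data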
V-ATPase pH – yeast V-ATPase proton transport regulation by pHLuorin; S. cerevisiae, pHLuorin cytosolic pH fluorescence; response, % at 10 µM; actives 0.37% (n = 350,000); in the data active = response mostly above about 7.3%, no sharp cut-off; inactive = mostly below about 5.4%; also: actives read high
B2AR ag – human beta-2 adrenergic receptor agonism by FAP | P07550 | Am2.2-beta2AR cells, FAP receptor internalization, flow cytometry | response, % (no concentration beside the values) | actives 0.43% (n = 340,000);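 active = response above a set limit, near 3 SD of response in nonfluorescent compounds, cut at about 42% in these data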
Target sequence (P07550 whole entry, looked up): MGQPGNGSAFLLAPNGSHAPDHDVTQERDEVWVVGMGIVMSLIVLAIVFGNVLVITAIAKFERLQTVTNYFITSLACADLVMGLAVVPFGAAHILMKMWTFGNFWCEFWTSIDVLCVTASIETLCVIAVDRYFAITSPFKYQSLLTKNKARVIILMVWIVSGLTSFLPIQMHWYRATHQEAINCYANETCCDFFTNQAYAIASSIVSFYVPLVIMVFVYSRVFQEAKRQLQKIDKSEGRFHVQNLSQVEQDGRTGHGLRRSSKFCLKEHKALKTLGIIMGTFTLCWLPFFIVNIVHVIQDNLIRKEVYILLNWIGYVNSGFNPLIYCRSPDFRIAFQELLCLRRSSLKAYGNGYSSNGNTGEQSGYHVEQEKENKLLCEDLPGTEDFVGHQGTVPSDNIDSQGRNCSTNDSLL
V-ATPase pH SP – modulates yeast V-ATPase proton transport | shares compounds with V-ATPase pH | S. cerevisiae pHLuorin cytosolic pH | response, % at 10 µM | actives 2% (n = 980); in the data active = response above about 24%;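 also: plate controls were vehicle wells for no effect and positive control wells for full effect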
Numbers without * were called inactive; i = inactive; / = no result shown.

SMILES	rCAG binder	T cell modulator	MPTP block	Granule exo inh	V-ATPase pH	B2AR ag	V-ATPase pH SP
C/C(=N/Nc1cc(-c2ccccc2)nc(-c2ccccc2)n1)c1ccc(O)cc1	17	218	8	8	4	12	/
NC1=NC(=O)/C(=C/c2ccccc2OCC(=O)Nc2ccc(F)cc2)S1	1	378	-2	-4	-27	-4	/
CN(CC1CCN(CCc2cccc(C(F)(F)F)c2)CC1)C(=O)c1ccc(F)cc1F	-13	183	1	45	-1	1	/
Cn1c(/C=N/Nc2nc3ccccc3[nH]2)nc2ccccc21	18	301	1	0	1	-1	/
C=CCNCCOc1c(C)cc(C)cc1Cl	0	0	0	-1	7.7*	9	3
O=C(Nc1sc2c(c1C(=O)O)CCCC2)c1cccs1	19	196	4	1	2	5	/
CC(C)CN(CC(C)C)C(=O)c1ccc2c(c1)NC(=O)C(C)(C)O2	-2	/	/	/	/	/	/
O=C(NC(=S)Nc1cccc(S(=O)(=O)NC2=NCCC2)c1)c1cc(-c2ccco2)nc2ccccc12	8	234	0	-1	13*	33	-3
O=S(=O)(c1ccc(Cl)nc1)N1CCc2ccccc21	-2	402	1	7	12*	0	1
O=S1(=O)c2ccc(N3CCCC3)cc2Oc2ccccc2CN1Cc1cn(Cc2ccc(F)cc2)nn1	13	/	/	/	/	/	/
COc1nnc(-c2ccc(C(=O)N3C[C@@H]4C[C@H](C3)c3cccc(=O)n3C4)cc2)c2ccccc12	2	/	2	-1	-1	4	/
CCCN1C(=O)c2n[nH]c(C(C)C)c2C1c1cccc(C(F)(F)F)c1 (stereo not drawn)	-1	/	/	/	/	/	/
COc1cccc([C@@H]2CC=C(C(=O)O)[C@H](c3ccc(C)cc3)N2S(=O)(=O)c2ccc(C)cc2)c1	30	202	1	-1	-3	-1	/
C/C(=N\O)C(C)(C)Nc1cccc(Br)c1	-2	405	2	2	16*	-11	4
O=C(C/C(=N/O)c1ccccc1O)C(F)F	4	173	-10	-4	26*	-5	-2
CC(C)c1[nH]nc2c1C(c1cccc(C(F)(F)F)c1)N(c1ccccc1)C2=O (stereo not drawn)	0	/	/	/	/	/	/
CSc1nccc(N2CCN(c3ccc(F)cc3)CC2)n1	2	194	7	-1	11*	-10	-1
O=C1[C@@H](CCc2ccccc2)[C@@H]2c3ccccc3C=NN2[C@@H]2c3ccccc3C=NN12	1	/	/	/	/	/	/
COC(=O)c1ccc(CNC(=O)c2ccc3c(c2)S(=O)(=O)N=C2CCCCCN23)cc1	1	312	3	14	11*	3	-1
COC(=O)COc1ccc2c(c1)O/C(=C\c1cccc([N+](=O)[O-])c1)C2=O	4	251	0	42	13*	19	3
COCCNC(=O)C(c1ccccc1)N(Cc1cccs1)C(=O)Cn1nnc2ccccc21 (stereo not drawn)	-6	394	-1	-2	24*	13	-6
CCOC(=O)c1c(-c2ccc(C)o2)csc1NC(=O)CSc1nnc(C)s1	5	363	5	96*	9.2*	13	-1
O=C(O)C(Cc1ccccc1)N1C(=O)/C(=C/c2cccnc2)SC1=S (stereo not drawn)	16	93	2	-2	-3	-5	/
N=C1S/C(=C\c2ccco2)C(=O)N1c1nccs1	8	343	-2	-2	1	21	/
O=S1(=O)C=C(Sc2nnc(-c3ccccc3)o2)c2ccccc21	/	/	0	43	17*	-407	26*
CCN(CC)c1ccc2nc3ccccc3[n+](CC)c2c1	/	219	23	-4	-3	4	/
O=S(=O)(c1cccs1)N1CCCc2nc(-c3ccc(F)cc3)ccc21	4	/	/	/	/	/	/
CCN(CC)c1ccc(S(=O)(=O)N2CCCCC2)cc1NC(=O)CSCc1c(C)noc1C	0	/	0	-7	10*	7	-3
O=C1C=C(c2ccc(C(=O)O)cc2)C[C@@H](c2ccc(F)cc2)C1	9	196	3	2	9.7*	2	-1
